Experimental data of several laboratories.
Compare with care: the assays were run in different laboratories.
Target: Serine-protein kinase ATM (ATM, Homo sapiens, UniProt Q13315)

Compound	assay	conditions	quantity	value
Cc1cnc(NC2CCOCC2)nc1-n1cnc(C(=O)NC(CN)c2cc(F)cc(Cl)c2)c1 (centres unmarked)	enzyme activity, inhibitor, radiometric	1 µM	remaining activity	102%
CN1CC(Oc2cnc(C#N)cc2-c2ccn3nc(NC(=O)C4CC4)cc3c2)C1	enzyme activity, inhibitor	1 µM	inhibition	14%
Cc1ccc(C(=O)NCc2ccsc2)cc1C#Cc1cn(C(C)C)c2ncnc(N)c12	enzyme activity, inhibitor	1 µM	activity vs control	101%
CCCCNc1ncc2c(-c3ccc(F)cc3)nn(C[C@H]3CC[C@H](N)CC3)c2n1	target engagement in cells, inhibitor, chemoproteomics	20 mM	inhibition	57.4%
COc1cc(Cl)c(C(=O)N[C@@H](CN[C@H]2CC[C@@H](N)CC2)Cc2ccc(C#N)cc2)cc1-c1ccc(CN[C@H](C)c2ccc(C)cc2)o1	enzyme activity, inhibitor	1 µM	remaining activity	106%
Cc1cc(NC(=O)c2cccc3cc(-c4cccc5[nH]nc(N)c45)ccc23)ccc1F	enzyme activity, inhibitor	0.1 µM	activity vs control	94%
Cc1ccc(NC(=O)c2ccc(C)c(C(F)(F)F)c2)cc1C#Cc1nn(C2CCC(O)CC2)c2ncnc(N)c12 (centres unmarked)	cell-free assay	10 µM	remaining signal	102%
COc1cccc2c(NCc3ccccc3)nc(-n3c(N)nc4ccccc43)nc12	target engagement in cells, inhibitor, chemoproteomics	20 mM	inhibition	-4.3%
